Bioassay records (PubChem)
Sampled rows, rich in hits. Any-hit rate of the full collection: about 3.5%.
MrgX1 agonist: activates human MrgX1 receptor signaling; B-score at 10 µM; actives 0.44% (n = 310,000); Q96LB2; MrgX1-HEK293 cells, Fluo-4 calcium fluorescence, agonist mode; hits give high values;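 active = calcium response B-score plate-corrected fluorescence ratio at least 3 library SD, with starting fluorescence B-score inside 5 SD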
Target sequence (Q96LB2 whole entry, looked up): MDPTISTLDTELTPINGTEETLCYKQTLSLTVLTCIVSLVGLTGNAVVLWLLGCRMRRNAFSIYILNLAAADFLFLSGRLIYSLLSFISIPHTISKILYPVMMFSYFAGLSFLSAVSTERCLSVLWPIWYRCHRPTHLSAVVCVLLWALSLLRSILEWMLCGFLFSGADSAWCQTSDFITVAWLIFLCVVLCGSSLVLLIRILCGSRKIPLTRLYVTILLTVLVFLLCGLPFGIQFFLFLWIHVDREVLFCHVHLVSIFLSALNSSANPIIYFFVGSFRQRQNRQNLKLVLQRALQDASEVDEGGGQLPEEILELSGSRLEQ
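Assay system: MrgX1-expressing HEK293 cells / Amount: fifteen thousand cells per well / Doses: test compound in the initial addition of three / Timing: cells plated overnight, dye loaded 0.5 h 37 °C, 0.5 h room temperature / Technique: kinetic calcium dye fluorescence, Fluo-4 NW / Control set: positive and negative controls per plate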
MrgX1 antagonist: human MrgX1 receptor antagonism, primary screen; B-score at 10 µM; actives 1.3% (n = 310,000); MRGX1-HEK293 calcium flux, Fluo-4, BAM8-22 antagonism; hits give low values; Q96LB2;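 active = calcium-response B-score plate-corrected more than 3 library SD below zero, starting fluorescence within 5 deviations, no agonist response on first addition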;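 note: peak minus trough fluorescence over baseline after final BAM8-22 challenge near maximal dose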
RGS4 act: potentiators or activators of RGS4; HEK293 M3R/inducible RGS4, carbachol calcium flux Fluo4; hits give low values; B-score at 10 µM; actives 0.92% (n = 310,000);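 active = B-score of the integrated calcium signal more than 4 SD below the library mean, with starting fluorescence not abnormally high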;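 note: negative B-score means reduced calcium response which marks RGS4 activation or potentiation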
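System: HEK293 FlpIn-TREx cells, stable M3R, doxycycline-inducible RGS4. Timing: overnight RGS4 induction, 30 min dye load 37 °C, 20 min compound RT. Also added: carbachol, ECmax concentration. Measured by: Fluo4 fluorescence kinetic imaging of calcium. Evaluation: integrated calcium ratio converted to B score.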
MrgX1 allo act: allosterically activates human MrgX1 receptor signaling | MrgX1-HEK293, Fluo-4 calcium flux, FDSS; hits give high values | B-score at 10 µM | actives 0.63% (n = 310,000);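 active = plate-corrected calcium response at least 3 library SD above typical, normal starting fluorescence, not activating the receptor alone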;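 note: compound read alongside a low EC10 to EC30 dose of BAM8-22 agonist; peak minus trough fluorescence over baseline measured at the second addition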
RGS4 inh: human RGS4 inhibition; P49798; HEK293 M3R/RGS4 inducible, Fluo-4 calcium flux; hits give high values; triggered by carbachol at its EC20; B-score at 10 µM; actives 0.45% (n = 310,000);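 active = B-score, a plate-corrected calcium signal, over three deviations above library mean, with baseline fluorescence within five deviations of library mean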;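 note: RGS4 expression induced by doxycycline in cells with stable M3 receptor; B-score is computed from the integrated fluorescence ratio over baseline after carbachol; higher B-score means a larger calcium signal and so more RGS4 inhibition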
Target sequence (P49798 whole entry, looked up): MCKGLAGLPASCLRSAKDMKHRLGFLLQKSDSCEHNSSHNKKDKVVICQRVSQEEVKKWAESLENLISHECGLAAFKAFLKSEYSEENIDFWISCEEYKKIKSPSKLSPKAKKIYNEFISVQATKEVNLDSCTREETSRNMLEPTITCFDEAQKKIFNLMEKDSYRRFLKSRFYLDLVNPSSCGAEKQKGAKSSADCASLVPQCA
MrgX1 antag conf: confirmation of human MrgX1 receptor antagonists | actives 19% (n = 2,300) | remaining BAM8-22 calcium response % of control (hits give low values), % at 10 µM | shares compounds with MrgX1 antagonist | MrgX1-HEK293, BAM8-22 calcium flux, Fluo-4; hits give low values;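 active = remaining agonist calcium response no higher than 100% minus 3 SD of agonist-only control wells, with starting fluorescence near control levels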;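 note: agonist BAM8-22 given at a near maximal EC90 to ECmax level; peak minus minimum fluorescence divided by baseline after agonist addition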
HEK293 Ca flux: activity in parental HEK293 cells lacking MrgX1. Fluo-4 calcium fluorescence, FDSS. actives 2% (n = 4,000). fluorescence ratio F(max-min)/F0 at 10 µM. shares compounds with MrgX1 antagonist. AID 624111;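 active = duplicate-averaged calcium fluorescence ratio at least three times the standard deviation of buffer wells, a nonspecific response in parental cells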
HEK293 Ca counter: MrgX1 allosteric activator counter-screen hit in parental HEK293 cells; shares compounds with MrgX1 antagonist; parental HEK293 calcium flux, Fluo-4 fluorescence ratio; hits give high values; fluorescence ratio F(max-min)/F0 at 10 µM; actives 0.4% (n = 4,000); AID 624114;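 active = calcium fluorescence ratio, averaged over duplicates, at least 3 SD of the buffer-well ratio, meaning a nonspecific response in receptor-free cells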;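 note: untransfected parental HEK293 lacking MrgX1 used as counterscreen for MrgX1 allosteric activators; fluorescence change taken during the second addition on a kinetic imager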
HEK293 Ca cntr2: MrgX1 activator counter-screen hit in parental HEK293 cells; shares compounds with MrgX1 antagonist; Fluo-4 calcium fluorescence (FDSS); hits give high values; fluorescence ratio F(max-min)/F0 at 10 µM; actives 8.7% (n = 4,000); AID 624115;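 active = calcium fluorescence ratio at least three times the spread of buffer wells, meaning a non-specific response in parental cells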
Active calls of the source: *; i = inactive; / = no result given.

SMILES	MrgX1 agonist	MrgX1 antagonist	RGS4 act	MrgX1 allo act	RGS4 inh	MrgX1 antag conf	HEK293 Ca flux	HEK293 Ca counter	HEK293 Ca cntr2
O=c1[nH]nc(SCc2nnc(-c3cccc(Cl)c3)o2)n1C1CCCCC1	i	i	i	i	i	/	/	/	/
Cc1c(C=O)c2ccccn2c1C(=O)c1ccccc1	i	i	i	i	i	/	/	/	/
O=S1(=O)CCOC[C@H](CC2CCCCC2)N1Cc1ccccc1Br	i	i	i	i	i	/	/	/	/
COc1ccc(-c2csc3ncnc(N4CCN(S(=O)(=O)c5ccc(Cl)s5)CC4)c23)cc1	i	i	i	i	i	/	/	/	/
O=C(NCc1ccc(F)cc1)C1CCN(S(=O)(=O)c2ccc(Br)s2)CC1	i	i	i	i	i	/	/	/	/
CC(=O)c1cccc(CN2CCCCC2C(=O)Nc2ccc(Oc3ccccc3)nc2)c1 (stereo unspecified)	i	i	i	i	i	/	/	/	/
COC(=O)/C(=C/Nc1ccccc1)[N+](=O)[O-]	i	i	i	i	i	/	/	/	/
COc1ccc(C(=O)N(C)Cc2ccccn2)cc1OC1CCN(C(C)C)CC1	i	-5.2*	i	i	i	i	i	i	i
COc1ccc2nc(N)sc2c1	i	i	i	i	i	/	/	/	/
COC(=O)c1sc(S(=O)(=O)N2CCCCC2C(=O)O)c(C(=O)OC)c1C (stereo unspecified)	i	-5.43*	i	i	i	i	i	i	i
O=C(CCc1ccccc1)NNC(=O)c1ccc(Cl)cc1	i	i	i	i	i	/	/	/	/
COc1ccc(CC(=O)NCC(=O)Nc2ccccc2Br)cc1	i	-6.03*	i	i	i	i	i	i	i
CCCC[C@@H]1CNCCN1CCCc1cc(OC)c(OC)c(OC)c1	i	i	i	i	i	/	/	/	/
CC1(C)C2CCC(C2)C1(C)NC(=O)CN1CCOCC1 (stereo unspecified)	i	-10.1*	/	i	/	i	i	i	i
O=C1COc2ccc(S(=O)(=O)N3CCC(C(=O)NCc4ccccc4)CC3)cc2N1	i	i	i	i	i	/	/	/	/
CCCN(CCC)CCCNC(=O)c1cn(-c2ccc(OC)cc2)c(=O)c2ccccc12	i	i	i	i	i	/	/	/	/
COc1ccc(S(=O)(=O)Nc2nc3ccccc3nc2Nc2ccc3c(c2)OCO3)cc1	i	-5.06*	i	i	i	i	i	i	i
CC(C)CNC(=O)CCc1nc(-c2ccccc2)no1	i	i	i	i	i	/	/	/	/
Cc1ccc(Cc2nc(-c3cccnc3)no2)cc1	i	-4.79*	i	i	i	i	i	i	i
OCCCNc1cc(-c2ccnc(Nc3cccc(Cl)c3)n2)ccn1	i	-4.91*	i	i	i	59.8%*	i	i	i
CC1Cc2ccccc2N1S(=O)(=O)c1cccc(C(=O)Nc2cccnc2)c1 (stereo unspecified)	i	-4.6*	i	i	i	i	i	i	i
O=C(COC(=O)c1cccnc1Nc1ccccc1F)NCCN1C(=O)CSC1=O	i	-12.3*	i	i	i	i	i	i	i
COc1ccc(/C=C/C(=O)Nc2nc(C)c(C(=O)N(C)C)s2)cc1OC	i	i	i	i	i	/	/	/	/
Cc1cccc(NC(=O)CC2CCC2)c1	i	-5.78*	i	i	i	i	i	i	i
CCOCCn1c(CCCO)nc2ccccc21	i	-11*	i	i	i	i	i	i	i
SMILES	MrgX1 agonist	MrgX1 antagonist	RGS4 act	MrgX1 allo act	RGS4 inh	MrgX1 antag conf	HEK293 Ca flux	HEK293 Ca counter	HEK293 Ca cntr2
CCCCOc1ccc(CSc2nnc(C)n2N)cc1[N+](=O)[O-]	i	i	i	i	i	/	/	/	/
COC(=O)c1sc(S(=O)(=O)N2CCC(C(N)=O)CC2)c(C(=O)OC)c1C	i	i	i	i	i	/	/	/	/
COCc1ccc(C(=O)N(C)CC2CCCN(CCc3ccc(Cl)cc3)C2)o1 (stereo unspecified)	i	i	i	i	i	/	/	/	/
CCSc1nc2sc3c(c2c(=O)n1CC)CC(C)(C)OC3	i	-7.06*	i	i	i	i	i	i	i
CCN(C(=O)CN1CC(C)OC(C)C1)c1c(N)n(Cc2ccccc2)c(=O)[nH]c1=O (stereo unspecified)	i	i	i	i	i	/	/	/	/
CC(Oc1ccc(Cl)cc1)C(=O)Nc1ccc(S(=O)(=O)Nc2nccs2)cc1 (stereo unspecified)	i	-5.6*	i	i	i	i	i	i	51.4*
C=CCNC(=O)CSc1nc2sccc2c(=O)n1-c1ccccc1	i	-5.09*	i	i	i	i	i	i	i
CSc1nc2ccc3nc(NC(=O)c4ccccc4)sc3c2s1	i	-7.36*	i	i	i	i	i	i	i
CCOC(=O)CC1C(=O)NCCN1S(=O)(=O)c1ccc(Cl)cc1Cl (stereo unspecified)	i	-6.93*	i	i	i	i	i	i	i
CC(C)c1nnc(NC(=O)c2nc(S(=O)(=O)Cc3ccccc3)ncc2Cl)s1	i	-5.27*	i	i	i	81.2%*	i	i	i
CC1CN(C(=O)CCC(=O)NCc2ccccc2)c2ccccc2S1 (stereo unspecified)	i	i	i	i	i	/	/	/	/
COc1ccc(CCn2nnnc2CN2CCN(C(=O)c3ccco3)CC2)cc1OC	i	i	i	i	i	/	/	/	/
CCN(Cc1ccccc1)S(=O)(=O)c1ccc2oc(C(=O)O)c(C)c2c1	i	-5.19*	i	i	i	i	i	i	i
O=C(CSc1n[nH]c(=O)n1C1CC1)Nc1cc(Cl)ccc1Oc1ccccc1	i	-8.42*	i	i	i	i	i	i	i
CN(C)CCCO[C@@H]1[C@H]2OC(C)(C)O[C@H]2O[C@@H]1[C@H](O)CO	i	i	/	i	/	/	/	/	/
CC(OC(=O)c1ccncc1)C(=O)NC1CCCC1 (stereo unspecified)	i	-10.1*	i	i	i	i	i	i	i
CC(NC(=O)Cn1cnnn1)C12CC3CC(CC(C3)C1)C2 (stereo unspecified)	i	-6.79*	i	i	i	i	i	i	i
CC(C)C[C@H](NC(=O)c1nc[nH]c1C(=O)NCCCCCNC(=O)OC(C)(C)C)C(=O)OCc1ccccc1	i	i	i	i	i	/	/	/	/
